# Results from PMC6072465 (MedChemComm, 2017).
# Legend:
# [1] = tested on: HCT116 (human colon carcinoma) cancer cells; experiment: Oxygen consumption, Seahorse XF-96 Analyzer; type: cell-based; details: incubation for 24 hours
# Outline: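 HCT116 cells grown in DMEM with 10% heat-inactivated FCS and penicillin/streptomycin at 37 °C, 5% CO2. About 15 000 cells/well adhered overnight, then were exposed to test compounds for 24 h. Cells were washed and held 1 h at 37 °C without CO2 in unbuffered DMEM (5 mM glucose, 2 mM glutamine, pH 7.4). Basal OCR was read, then sequential oligomycin, CCCP, and rotenone/antimycin A. Rates normalized to total well protein.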
# HCT116 cells = experiment: Cytochrome c release from mitochondria to cytosol; type: cell-based, human; details: concentration 3.5 μM
# [2] = tested on: caspase-3 in HCT116 cells; experiment: Caspase-3 activity with fluorogenic substrate DEVD-AMC, HCT116 cells; type: cell-based, human; details: compared with betulinic acid
# [3] = tested on: caspase-3 in TET21N cells; experiment: Caspase-3 activity with fluorogenic substrate DEVD-AMC, TET21N cells; type: cell-based, human; details: compared with betulinic acid
SMILES,effect on mitochondrial respiration (oxygen consumption) [1],release of cytochrome c from the mitochondria to the cytosol (HCT116 cells),activation of caspase-3 [2],activation of caspase-3 [3]
"C=C(C)[C@@H]1CC[C@]2(C(=O)O)CC[C@]3(C)[C@H](CC[C@@H]4[C@@]5(C)CC[C@H](O)C(C)(C)[C@@H]5CC[C@]43C)[C@@H]12 [BA, betulinic acid, reference compound]",ineffective,failed to trigger the release of cytochrome c,,
"C=C(C)[C@@H]1CC[C@]2(C(=O)OCCOCCOCC[P+](c3ccccc3)(c3ccccc3)c3ccccc3)CC[C@]3(C)[C@H](CC[C@@H]4[C@@]5(C)CC[C@H](OC(C)=O)C(C)(C)[C@@H]5CC[C@]43C)[C@@H]12.[Br-] [compound 7, 8′-(Triphenylphosphonio-3′,6′-dioxaoctan-1′-yl)-3β-acetoxylup-20(29)-en-28-oate bromide]",suppressed respiration in a concentration-dependent manner,,,
"C=C(C)[C@@H]1CC[C@]2(C(=O)OCCOCCOCC[P+](c3ccccc3)(c3ccccc3)c3ccccc3)CC[C@]3(C)[C@H](CC[C@@H]4[C@@]5(C)CC[C@H](O)C(C)(C)[C@@H]5CC[C@]43C)[C@@H]12.[Br-] [compound 9, 9′-(Triphenylphosphonio-3′,6′-dioxaoctan-1′-yl)-3β-hydroxylup-20(29)-en-28-oate bromide]",suppressed respiration in a concentration-dependent manner,,considerably surpassed betulinic acid in the caspase-3 activation,considerably surpassed betulinic acid in the caspase-3 activation
